{"data": "Results collected from several papers", "Slc6a3": "Sodium-dependent dopamine transporter (Slc6a3, Rattus norvegicus, UniProt P23977)", "Botulinum neurotoxin type A protease": "Botulinum neurotoxin type A, protease (Clostridium botulinum, UniProt P0DPI0)", "Cnr1": "Cannabinoid receptor 1 (Cnr1, Rattus norvegicus, UniProt P20272)", "NA": "Neuraminidase (NA, Influenza A virus, UniProt Q9IGQ6)", "note": "Compare with care: the assays were run in different laboratories."}
{"SMILES": "CC(C)NC(C)C(=O)c1cccc(Cl)c1 (stereo not shown)", "target": "Slc6a3", "read-out": "transporter uptake", "mode": "inhibitor", "method": "radiometric", "measurement": "IC50", "value": "537 nM"}
{"SMILES": "CN1[C@H]2CC[C@@H]1[C@@H](c1cc(-c3ccccc3)no1)[C@H](OC(c1ccc(F)cc1)c1ccc(F)cc1)C2", "target": "Slc6a3", "read-out": "ligand displacement", "method": "radioligand", "setting": "cell membranes", "measurement": "Ki", "value": "14 nM"}
{"SMILES": "O=S(=O)(c1ccc(O)c2nc(Cl)ccc12)N1CCc2c(Cl)cccc21", "target": "Botulinum neurotoxin type A protease", "read-out": "enzyme activity", "mode": "inhibitor", "measurement": "IC50", "value": "> 30000 nM"}
{"SMILES": "O=C1C=CC(=O)N1Cc1ccc(Cl)cc1Cl", "target": "Botulinum neurotoxin type A protease", "read-out": "enzyme activity", "mode": "inhibitor", "measurement": "IC50", "value": "80000 nM"}
{"SMILES": "CCOC(=O)C1C(OC(c2ccc(F)cc2)c2ccc(F)cc2)CC2CCC1N2CCN (racemic)", "target": "Slc6a3", "read-out": "ligand displacement", "method": "radioligand", "setting": "cell membranes", "measurement": "Ki", "value": "17.2 nM"}
{"SMILES": "CCCCCCC(C)(C)c1cc(O)c2c(c1)OC(C)(C)[C@@H]1CC=C(C)C[C@@H]21", "target": "Cnr1", "read-out": "ligand displacement", "method": "radioligand", "measurement": "Ki", "value": "0.9 nM"}
{"SMILES": "COC(=O)C(NC(=O)c1cn(CCCCCF)c2ccccc12)C(C)(C)C (stereo not shown)", "target": "Cnr1", "read-out": "ligand displacement", "method": "radioligand", "setting": "cell membranes", "measurement": "IC50", "value": "2 nM"}
{"SMILES": "CC(Cc1cccc(Cl)c1)NC(C)(C)C (stereo not shown)", "target": "Slc6a3", "read-out": "transporter uptake", "mode": "inhibitor", "method": "radiometric", "measurement": "IC50", "value": "938 nM"}
{"SMILES": "CC1=CC(=O)C2(O1)C(c1cc3oc(=O)c4cc(O)c(O)cc4c3c(=O)o1)=Cc1cc(O)c(O)cc12 (stereo not shown)", "target": "NA", "read-out": "enzyme activity", "mode": "inhibitor", "measurement": "IC50", "value": "8100 nM"}
{"SMILES": "CC(N)C(=O)c1cccc(Cl)c1 (stereo not shown)", "target": "Slc6a3", "read-out": "transporter uptake", "mode": "inhibitor", "method": "radiometric", "measurement": "IC50", "value": "399 nM"}
{"SMILES": "CC(C)(C)C(NC(=O)c1cn(CCCCCF)c2ccccc12)C(=O)O (stereo not shown)", "target": "Cnr1", "read-out": "ligand displacement", "method": "radioligand", "setting": "cell membranes", "measurement": "IC50", "value": "3340 nM"}
{"SMILES": "CN(C)CCc1c[nH]c2ccccc12", "target": "5-hydroxytryptamine receptor 1B (HTR1B, Homo sapiens, UniProt P28222)", "read-out": "ligand displacement", "method": "radioligand", "measurement": "Ki", "value": "130 nM"}
{"SMILES": "O=C1C=C(/C=C/c2ccc(O)c(O)c2)OC12C(c1cc3oc(=O)c4cc(O)c(O)cc4c3c(=O)o1)=Cc1cc(O)c(O)cc12 (stereo not shown)", "target": "NA", "read-out": "enzyme activity", "mode": "inhibitor", "measurement": "IC50", "value": "8000 nM"}
